Data reported in ChEMBL document CHEMBL1909618, “Non-steroidal dissociated glucocorticoid agonists: indoles as A-ring mimetics and function-regulating pharmacophores” (Bioorg Med Chem Lett, 2011).
Activity calls are given as the source filed them. The calls are words filed in the database; no cut-off is given here.

How the values were obtained:
[1] = molecular target: T1, Androgen receptor (Homo sapiens) (UniProt P10275); assay: Displacement of [3H]-testosterone from human recombinant androgen receptor expressed in baculovirus infected insect cells at 1200 nM
T1 sequence (whole entry): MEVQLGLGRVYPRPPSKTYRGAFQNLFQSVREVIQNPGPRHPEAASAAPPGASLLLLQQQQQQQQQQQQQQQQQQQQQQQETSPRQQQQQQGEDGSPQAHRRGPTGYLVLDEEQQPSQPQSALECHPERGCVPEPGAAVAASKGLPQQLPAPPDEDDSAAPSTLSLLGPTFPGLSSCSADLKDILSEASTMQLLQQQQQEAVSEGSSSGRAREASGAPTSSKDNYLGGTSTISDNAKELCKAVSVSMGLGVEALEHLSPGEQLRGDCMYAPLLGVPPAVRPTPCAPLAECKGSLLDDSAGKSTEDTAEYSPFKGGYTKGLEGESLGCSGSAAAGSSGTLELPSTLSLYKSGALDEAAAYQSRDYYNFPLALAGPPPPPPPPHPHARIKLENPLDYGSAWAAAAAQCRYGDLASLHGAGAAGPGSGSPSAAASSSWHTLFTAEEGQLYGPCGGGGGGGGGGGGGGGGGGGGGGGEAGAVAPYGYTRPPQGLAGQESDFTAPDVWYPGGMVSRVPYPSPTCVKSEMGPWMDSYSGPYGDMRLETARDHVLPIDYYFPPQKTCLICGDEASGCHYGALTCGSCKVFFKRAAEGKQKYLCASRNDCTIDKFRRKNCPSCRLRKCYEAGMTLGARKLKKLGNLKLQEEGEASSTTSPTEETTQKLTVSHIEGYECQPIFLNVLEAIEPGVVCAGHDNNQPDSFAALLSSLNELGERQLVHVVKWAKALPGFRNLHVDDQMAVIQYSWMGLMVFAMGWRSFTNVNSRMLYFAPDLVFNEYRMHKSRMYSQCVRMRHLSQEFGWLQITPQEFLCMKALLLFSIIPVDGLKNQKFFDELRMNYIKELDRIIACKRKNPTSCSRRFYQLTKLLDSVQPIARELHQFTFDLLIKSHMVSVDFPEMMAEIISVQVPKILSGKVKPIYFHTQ
Method in brief: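 Competition of test compound at a single concentration against 10 nM ³H-testosterone for binding to recombinant human AR in lysates of baculovirus-infected cells. Dihydrotestosterone at 2 µM served as the positive control. Results are expressed as % of control.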

[2] = Half life in Sprague-Dawley rat at 2 mg/kg, iv; format: ADME, organism-based; parameters: dose 2 mg/kg, route intravenous; conditions: in vivo
Method in brief: (§1)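 Rat PK: IV dose 2 mg/kg in PEG400/water (70:30); oral dose 30 mg/kg in PEG400/H2O/Tween (80/18/2). Values are the mean of 3 rats.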

[3] = system: Mus musculus; assay: Antiarthritic activity in B10.R3 mouse collagen-induced arthritis model assessed as AUC of disease progression inhibition at 30 mg/kg, po qd for 5 weeks; format: functional; conditions: B10.R3, 840 h
Method in brief: (§2)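 B10.RIII mice immunized with porcine type II collagen plus complete Freund's adjuvant were enrolled at the first signs of arthritis. They were dosed orally once daily for 5 weeks; vehicle was 30% Cremophor RH. All four paws were scored 1–4 (maximum 16 per animal). Disease-score AUCs from 10 mice per group were compared with vehicle by Mann–Whitney test.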

[4] = Clearance in B10.R3 mouse at 1 mg/kg, iv; format: ADME, organism-based; parameters: dose 1 mg/kg, route intravenous; conditions: in vivo
Method in brief: (§3)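 Mouse PK: IV dose 1 mg/kg in PEG400/water (70:30); oral dose 30 mg/kg given as a suspension in 30% Cremophor. Values are the mean of 3 mice.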

[5] = system: Mus musculus; assay: Toxicity in B10.R3 mouse collagen-induced arthritis model assessed as change in serum insulin level at 30 mg/kg, po qd for 5 weeks by ELISA relative to control; format: organism-based; parameters: dose 30 mg/kg, route oral; conditions: in vivo, 840 h
[6] = species on record: Homo sapiens; assay: Selectivity ratio of IC50 for human recombinant glucocorticoid receptor to IC50 for human recombinant mineralocorticoid receptor
[7] = species on record: Homo sapiens; assay: Selectivity ratio of IC50 for human recombinant glucocorticoid receptor to IC50 for human recombinant progesterone receptor
[8] = molecular target: T2, Glucocorticoid receptor (Homo sapiens) (UniProt P04150); assay: Agonist activity at glucocorticoid receptor in human HeLa cells transfected with luciferase gene linked to MMTV promoter assessed as luciferase transactivation activity relative to Dexamethasone; format: functional, cell-based
T2 sequence (whole entry): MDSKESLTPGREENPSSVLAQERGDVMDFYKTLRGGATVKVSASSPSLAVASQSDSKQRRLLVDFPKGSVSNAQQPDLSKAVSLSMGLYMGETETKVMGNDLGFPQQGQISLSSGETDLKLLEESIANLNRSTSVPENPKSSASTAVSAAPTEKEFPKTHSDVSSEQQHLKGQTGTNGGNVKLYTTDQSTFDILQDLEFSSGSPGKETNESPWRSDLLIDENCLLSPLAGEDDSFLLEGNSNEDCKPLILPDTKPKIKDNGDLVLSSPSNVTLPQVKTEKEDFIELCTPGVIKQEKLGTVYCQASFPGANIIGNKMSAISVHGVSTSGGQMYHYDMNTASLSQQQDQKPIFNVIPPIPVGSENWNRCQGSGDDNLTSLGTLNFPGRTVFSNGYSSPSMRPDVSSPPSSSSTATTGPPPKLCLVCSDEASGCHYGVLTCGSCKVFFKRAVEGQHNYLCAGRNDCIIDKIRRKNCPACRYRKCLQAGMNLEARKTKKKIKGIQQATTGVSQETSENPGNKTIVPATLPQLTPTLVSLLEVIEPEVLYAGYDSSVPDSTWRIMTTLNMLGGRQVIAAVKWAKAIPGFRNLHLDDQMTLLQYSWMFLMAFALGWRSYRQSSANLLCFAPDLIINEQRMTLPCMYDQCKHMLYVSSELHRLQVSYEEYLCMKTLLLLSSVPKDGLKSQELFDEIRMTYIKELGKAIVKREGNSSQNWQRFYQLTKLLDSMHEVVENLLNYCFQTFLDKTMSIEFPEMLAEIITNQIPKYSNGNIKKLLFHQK
Method in brief: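 HeLa cells stably carrying an MMTV-luciferase construct were exposed to compound for 6 h at 37 °C, 5% CO2. Cells were then lysed and luminescence read with a Steady-Glo reagent. EC50 and % maximal efficacy were reported.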

[9] = system: Mus musculus; assay: Antiarthritic activity in B10.R3 mouse collagen-induced arthritis model assessed as AUC of disease progression inhibition at 10 mg/kg, po qd for 5 weeks; format: functional; conditions: B10.R3, 840 h; method in brief: as §2
[10] = Cmax in B10.R3 mouse at 30 mg/kg, po; format: ADME, organism-based; parameters: dose 30 mg/kg, route oral; conditions: in vivo; method in brief: as §3
[11] = Clearance in Sprague-Dawley rat at 2 mg/kg, iv; format: ADME, organism-based; parameters: dose 2 mg/kg, route intravenous; conditions: in vivo; method in brief: as §1
[12] = Volume of distribution at steady state in B10.R3 mouse at 1 mg/kg, iv; format: ADME, organism-based; parameters: dose 1 mg/kg, route intravenous; conditions: in vivo, read-out: Vdss; method in brief: as §3
[13] = system: Mus musculus; assay: Toxicity in B10.R3 mouse collagen-induced arthritis model assessed as change in body fat level at 30 mg/kg, po qd for 5 weeks relative to control; format: organism-based; parameters: dose 30 mg/kg, route oral; conditions: in vivo, 840 h
Method in brief: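 Arthritic B10.RIII CIA mice were dosed orally once daily for 5 weeks. At day 35 they were anesthetized with ketamine (50 mg/kg) and xylazine (15 mg/kg). Body fat was assessed by whole-body density scan. Serum triglycerides were measured by enzymatic kit (Wako L-Type TG-H) and free fatty acids by NEFA-C. Results are expressed as % change versus vehicle and compared by t-test.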

Structure (SMILES)	Activity [1]	half-life [2] [h]	inhibition in vivo at 30 mg/kg [3] [%]	clearance [4] [mL/min/kg]	Activity [5] [%]	Ratio IC50 [6]	Ratio IC50 [7]	Efficacy [8] [%]	inhibition in vivo at 10 mg/kg [9] [%]	Cmax [10] [ng/mL]	clearance [11] [mL/min/kg]	Vd [12] [L/kg]	Activity [13] [%]
COc1ccc(F)cc1C(C)(C)C[C@@](O)(Cc1cc2ccccc2[nH]1)C(F)(F)F	inactive												
CC(C)(C[C@@](O)(Cc1cc2ccc(C#N)cc2[nH]1)C(F)(F)F)c1cc(S(C)(=O)=O)cc2c1OCC2		1.7	45	4	-29	100	100	10	62	6190	51	0.9	6
